Our source for the ED50, Activity and Emax values is ChEMBL document CHEMBL4622923, “Discovery of 4-Phenylpiperidine-2-Carboxamide Analogues as Serotonin 5-HT2C Receptor-Positive Allosteric Modulators with Enhanced Drug-like Properties” (J Med Chem, 2020).

Activity calls are given as the source filed them.

Data set [1] has as its system Rattus norvegicus. In words: Neurobiological activity in ip dosed Sprague-Dawley rat assessed as increase in number of rat choosing drug associated lever treated 15 mins prior to test by drug discrimination test. The format is functional.
Data set [2] has as its system Rattus norvegicus. In words: Neurobiological activity in Sprague-Dawley rat assessed as increase in number of rat choosing drug associated lever at 0.75 mg/kg, ip treated 15 mins prior to test by drug discrimination test relative to control. The format is functional. In short, it runs like this: (§1)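 Male Sprague-Dawley rats (n = 13, 300–325 g) held at 80–90% free-feeding weight by water restriction. Trained to discriminate WAY163909 0.75 mg/kg ip from saline, 1 mL/kg, 15 min pretreatment. Two-lever, water-reinforced, FR20, 15 min sessions. Criterion ≥80% correct responding for 10 sessions. Test doses given ip 15 min pretest. Read-out: percentage of rats choosing the drug lever.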

Data set [3] relates to Rattus norvegicus. As to the kind of experiment: Neurobiological activity in Sprague-Dawley rat assessed as increase in number of rat choosing drug associated lever at 0.625 mg/kg, ip treated 15 mins prior to test by drug discrimination test relative to control. The format is functional. In short, it runs like this: as §1
The test system of data set [4] is Rattus norvegicus. In words: Neurobiological activity in Sprague-Dawley rat assessed as increase in number of rat choosing drug associated lever at 1 mg/kg, ip treated 15 mins prior to test by drug discrimination test relative to control. The data set is classed as functional. The method, boiled down: as §1
Data set [5] relates to Rattus norvegicus. As to the kind of experiment: Neurobiological activity in Sprague-Dawley rat assessed as increase in number of rat choosing drug associated lever at 0.25 to 0.625 mg/kg, ip treated 15 mins prior to test by drug discrimination test. The format is functional, organism-based. In short, it runs like this: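 Male Sprague-Dawley rats (n=13), water-restricted to 80-90% free-feeding weight, trained in a two-lever water-reinforced task (FR 20) to discriminate 0.75 mg/kg WAY163909 ip from saline (1 mL/kg). Test drug given ip 15 min before the 15-min session. Read-out is the percentage of rats choosing the drug lever. ED50 is taken from log-probit analysis.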

Data set [6] concerns Rattus norvegicus. As to the kind of experiment: Neurobiological activity in Sprague-Dawley rat assessed as increase in number of rat choosing drug associated lever at 0.5 mg/kg, ip treated 15 mins prior to test by drug discrimination test relative to control. The format is functional. In short, it runs like this:
as §1

The target in data set [7] is T1, 5-hydroxytryptamine receptor 2C (Homo sapiens) (UniProt P28335).
T1 sequence (whole entry): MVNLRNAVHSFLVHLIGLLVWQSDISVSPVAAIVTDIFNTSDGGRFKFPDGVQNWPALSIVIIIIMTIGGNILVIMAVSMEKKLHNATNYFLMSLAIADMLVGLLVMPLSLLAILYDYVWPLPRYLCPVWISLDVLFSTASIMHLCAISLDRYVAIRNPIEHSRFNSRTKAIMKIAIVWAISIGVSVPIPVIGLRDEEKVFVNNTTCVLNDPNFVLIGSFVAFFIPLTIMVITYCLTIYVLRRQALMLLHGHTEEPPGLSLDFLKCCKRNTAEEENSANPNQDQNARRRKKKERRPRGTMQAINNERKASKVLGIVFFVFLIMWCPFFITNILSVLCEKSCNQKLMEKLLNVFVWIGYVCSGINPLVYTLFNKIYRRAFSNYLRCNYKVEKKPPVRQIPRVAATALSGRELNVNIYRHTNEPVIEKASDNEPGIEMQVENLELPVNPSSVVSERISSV
As to the kind of experiment: Positive allosteric modulation of human 5HT2CR expressed in CHO cells assessed as increase in 5-HT induced intracellular calcium release at 1 nM preincubated for 15 mins followed by 5-HT addition and measured at 1 secs interval for 360 secs by calcium 4 dye based FLIPR assay relative to 5-HT. The format is functional, cell-based. The method, boiled down: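 CHO cells stably expressing human unedited (INI) 5-HT2C receptor, serum-starved 3 h, then loaded 60 min at 37 °C with Calcium 4 dye and 2.5 mM probenecid in HBSS (pH 7.4). Compound added 15 min before 5-HT (10 pM–10 μM). FLIPR read every 1 s for 360 s; peak height; Emax by 4-parameter fit, 4–6 biological replicates in triplicate, relative to 5-HT alone.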
(In general: Calcium assays in cells follow changes in intracellular calcium, usually with a dye or a luminescent sensor.)

Data set [8] deals with T2, 5-hydroxytryptamine receptor 2C (Homo sapiens, UniProt P28335).
T2 sequence (P28335 whole entry): T1 sequence (whole entry)
As to the kind of experiment: Agonist activity at human 5HT2CR expressed in CHO cells assessed as increase in intracellular calcium release at 1 nM incubated for 15 mins measured at 1 secs interval for 120 secs by calcium 4 dye based FLIPR assay relative to 5-HT. The data set is classed as cell-based. The settings on record: 0.001 µM. In short, it runs like this:
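h5-HT2CR (unedited INI isoform) stably expressed in CHO cells; cells plated ~24 h, serum-free medium 3 h, then Calcium 4 dye with 2.5 mM probenecid in Ca/Mg-free HBSS pH 7.4 for 60 min at 37°C plus 15 min at room temperature. Compound given alone, read for 15 min before 5-HT. Peak fluorescence is expressed relative to the 5-HT Emax. 4-6 biological replicates, each in triplicate.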

In data set [9] the target is 5-HT2A receptor (Homo sapiens, UniProt P28223). In words: Positive allosteric modulation of human 5HT2AR expressed in CHO cells assessed as increase in 5-HT induced intracellular calcium release at 1 nM preincubated for 15 mins followed by 5-HT addition and measured at 1 secs interval for 360 secs by calcium 4 dye based FLIPR assay relative to 5-HT. The format is cell-based. Conditions: CHO cells expressing human 5HT2AR. In short, it runs like this:
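CHO cells stably expressing human 5-HT2AR, serum-starved 3 h, then loaded with Calcium 4 dye plus 2.5 mM probenecid in HBSS (no Ca/Mg, pH 7.4) for 60 min at 37°C and 15 min at room temperature. Test compound added 15 min before 5-HT (10 pM-10 μM). FLIPR fluorescence read every 1 s for 360 s after 5-HT. Emax from 4-parameter fit, normalized to 5-HT maximum.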

Sequence of 5-HT2A receptor (P28223 whole entry): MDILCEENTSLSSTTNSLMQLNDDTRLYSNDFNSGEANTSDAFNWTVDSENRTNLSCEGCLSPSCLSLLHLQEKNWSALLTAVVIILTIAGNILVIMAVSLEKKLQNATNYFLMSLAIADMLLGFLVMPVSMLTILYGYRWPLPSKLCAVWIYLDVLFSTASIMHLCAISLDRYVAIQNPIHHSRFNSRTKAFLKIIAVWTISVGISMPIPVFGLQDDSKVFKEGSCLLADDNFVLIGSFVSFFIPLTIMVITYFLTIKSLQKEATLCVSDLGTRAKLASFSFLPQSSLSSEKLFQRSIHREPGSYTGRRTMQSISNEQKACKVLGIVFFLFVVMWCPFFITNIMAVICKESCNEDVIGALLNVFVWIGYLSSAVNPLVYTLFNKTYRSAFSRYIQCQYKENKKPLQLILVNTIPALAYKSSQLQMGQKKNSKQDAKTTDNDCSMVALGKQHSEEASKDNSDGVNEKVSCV

With `c1cc2c3c(c1)[C@H]1CCC[C@H]1N3CCNC2`, in [1], the median effective dose (ED50) (commonly the midpoint of the dose-response relation) is 0.51 mg/kg. Besides, the Activity turned out to be 92% in [2], 54% in data set [3], 100% in data set [4] and 46% in data set [6]. Moreover, the result in data set [5] was Active.

In the case of `O=C(NC[C@H](O)CO)[C@@H]1C[C@H](CCc2ccccc2)CCN1`, in data set [7], the Emax (as a rule, the greatest response seen or fitted, relative to the assay's reference) came to 108%. Further, the Activity result in data set [8] is reported as “Not Active”.

Regarding `O=C(NC[C@H](O)CO)[C@@H]1C[C@H](CCC2CCCCC2)CCN1`, the Emax in data set [7] amounted to 110%. For the same compound, the Activity result in [8] is on record as “Not Active”.

Consider `Cc1ccc(CC[C@H]2CCN[C@@H](C(=O)N[C@H](CO)[C@H](O)c3ccccc3)C2)cc1`, for which the Emax in data set [7] was found to be 98.9%. In addition, the Activity result in [8] was “Not Active”.

Take `O=C(N[C@H](CO)[C@H](O)c1ccccc1)[C@@H]1C[C@H](c2ccccc2)CCN1`: the Emax in data set [7] came to 103%. Besides, the Activity result in data set [8] is on record as “Not Active”.

`CC(C)(C)c1ccc(CC[C@H]2CCN[C@@H](C(=O)N[C@H](CO)[C@H](O)c3ccccc3)C2)cc1`: in data set [7], the maximum response (Emax) is 107%. Further, the Activity entry in data set [8] was “Not Active”.

Turning to `O=C(N[C@H](CO)[C@H](O)c1ccccc1)[C@@H]1C[C@H](CCc2ccccc2)CCN1`, the Emax in [7] stood at 110%. Also, the Activity result in [8] is reported as “Not Active”. Further, in data set [9], the Emax at 0.1 h, 0.001 µM came out at 104%.

As to `O=C(N[C@H](CO)[C@H](O)c1ccccc1)[C@H]1C[C@@H](c2ccccc2)CCN1`, in [7], the Emax stood at 118%. Besides, the Activity result in data set [8] is on record as “Not Active”. Moreover, in data set [9], the Emax at 0.1 h, 0.001 µM came to 103%.

On to `CC(C)(C)c1ccc(CC[C@@H]2CCN[C@H](C(=O)N[C@H](CO)[C@H](O)c3ccccc3)C2)cc1`, for which the Emax in [7] is 115%. Moreover, in data set [8], the Activity result is reported as “Not Active”.

For the compound `O=C(N[C@H](CO)[C@H](O)c1ccccc1)[C@H]1C[C@@H](CCc2ccccc2)CCN1`, the Emax in data set [7] worked out at 109%. Further, the Activity result in data set [8] is “Not Active”.

Take `Cc1ccc(CC[C@@H]2CCN[C@H](C(=O)N[C@H](CO)[C@H](O)c3ccccc3)C2)cc1`: in data set [7], the Emax was found to be 99.3%. In data set [8], the Activity result is listed as “Not Active”.

Take `O=C(NC[C@H](O)CO)[C@@H]1C[C@H](C2CCCCC2)CCN1` (mixture of isomers): the Emax in data set [7] was 118%. Besides, the Activity result in data set [8] was “Not Active”. Further, the Emax at 0.1 h, 0.001 µM in data set [9] is 97.8%.

Regarding `O=C(NCCCN1CCOCC1)[C@@H]1C[C@H](CCc2ccccc2)CCN1` (racemic), the Emax in [7] came out at 118%. In data set [8], the Activity entry is “Not Active”. The Emax at 0.1 h, 0.001 µM in data set [9] amounted to 97.9%.

As for `O=C(NCCN1CCOCC1)[C@@H]1C[C@H](CCc2ccccc2)CCN1` (racemic), the Emax in data set [7] worked out at 94.2%. Further, the Activity result in data set [8] was “Not Active”.

For the compound `O=C(NCCN1CCOCC1)[C@@H]1C[C@H](c2ccccc2)CCN1` (racemic), the Emax in data set [7] stood at 114%. In addition, the Activity result in data set [8] is listed as “Not Active”.

As for `O=C(NC(CO)CO)[C@@H]1C[C@H](c2ccccc2)CCN1` (racemic), the Emax in [7] worked out at 119%. In addition, the Activity result in data set [8] was “Not Active”. The Emax at 0.1 h, 0.001 µM in data set [9] turned out to be 99.3%.

Regarding `O=C(NCCN1CCOCC1)[C@@H]1C[C@H](C2CCCCC2)CCN1` (racemic), the maximal response (Emax) in data set [7] worked out at 121%. Moreover, in data set [8], the Activity result is given as “Not Active”.

Regarding `O=C(NCCN1CCOCC1)[C@@H]1C[C@H](CCC2CCCCC2)CCN1` (racemic), the Emax in data set [7] worked out at 110%. Besides, the Activity entry in [8] is given as “Not Active”.

For `O=C(NCCCN1CCOCC1)[C@@H]1C[C@H](CCC2CCCCC2)CCN1` (racemic), the Emax in [7] is 118%. Besides, the Activity entry in data set [8] was “Not Active”. Besides, the maximal response (Emax) at 0.1 h, 0.001 µM in [9] was found to be 97.2%.

Regarding `O=C(NC(CO)CO)[C@@H]1C[C@H](C2CCCCC2)CCN1` (racemic), the Emax in data set [7] came to 119%. For the same compound, the Activity result in data set [8] is reported as “Not Active”.

With `CCCCCCCCCCC[C@@H]1CCN[C@H](C(=O)NCC(O)CO)C1` (relative stereo), the Activity result in data set [8] is “Not Active”.

`O=C(NC(CO)CO)[C@@H]1C[C@H](CCc2ccccc2)CCN1` (relative stereo): the Emax in data set [7] was determined as 101%. In data set [8], the Activity result is reported as “Not Active”.

As for `O=C(NC(CO)CO)[C@@H]1C[C@H](CCC2CCCCC2)CCN1` (relative stereo), the Emax in data set [7] stood at 106%. The Activity entry in data set [8] is reported as “Not Active”.
